Measurements published in ChEMBL document CHEMBL1153767, “Bromoalkoxyxanthones as promising antitumor agents: synthesis, crystal structure and effect on human tumor cell lines” (2009).

Experiments:
Type in all cases: functional
[1] = system: SF-268; assay: Antitumor activity against human SF268 cells assessed as inhibition of growth after 48 hrs using sulforhodamine B dye; conditions: SF-268, 48 h
Summary of the method: (§1)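 Cells pre-grown 24 h after plating at 1.5 × 10⁵ cells/mL, then exposed 48 h to five serial concentrations from DMSO stocks (DMSO at most 0.5%, vehicle control included). Adherent cells fixed, washed and stained; bound dye solubilized and absorbance read at 492 nm. GI50 (50% inhibition of net growth) from dose–response curve; 3–5 independent experiments in duplicate, mean ± SEM.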

[2] = system: NCI-H460; assay: Antitumor activity against human NCI-H460 cells assessed as inhibition of growth after 48 hrs using sulforhodamine B dye; conditions: NCI-H460, 48 h
Summary of the method: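 NCI-H460 plated at 0.75 × 10⁴ cells/mL, grown 24 h, then treated 48 h with five serial dilutions from DMSO stocks (DMSO at most 0.5%, vehicle control included). After fixing, washing and staining, solubilized dye read at 492 nm. GI50 (50% net growth inhibition) derived from the dose–response curve; 3–5 independent duplicate experiments, mean ± SEM.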

[3] = system: MDA-MB-231; assay: Antitumor activity against human estrogen receptor deficient MDA-MB-231 cells assessed as inhibition of growth after 48 hrs using sulforhodamine B dye; conditions: MDA-MB-231, 48 h
[4] = system: MCF7; assay: Antitumor activity against human MCF7 cells expressing estrogen receptor assessed as inhibition of growth after 48 hrs using sulforhodamine B dye; conditions: MCF7, 48 h; summary of the method: as §1

Structure (SMILES)	GI50 [1] [µM]	GI50 [2] [µM]	GI50 [3] [µM]	GI50 [4] [µM]
O=c1c2ccccc2oc2cccc(OCCCCCCBr)c12	30.2	30.7	> 100	22.7
O=c1c2ccccc2oc2cccc(OCCCCCCOc3cccc4oc5ccccc5c(=O)c34)c12	> 100	> 100	> 100	> 100
O=c1c2ccccc2oc2c(O)c(OCCCCCCBr)ccc12	> 100	> 100	> 100	> 100
O=c1c2ccccc2oc2c(OCCCCCCBr)c(OCCCCCCBr)ccc12	> 100	> 100	56.8	20.5
O=c1c2ccccc2oc2cccc(O)c12	70.8	84.9	66	> 100
O=C(c1ccccc1O)c1ccc(O)cc1O	> 100	91.2	–	100
O=c1c2ccccc2oc2c(O)c(O)ccc12 [3,4-DIHYDROXYXANTHONE]	22.6	11.4	22.8	52.4
COc1cccc2c1C(=O)c1c(O)c3c(c(O)c1C2=O)C[C@@](O)(C(=O)CO)C[C@@H]3O[C@H]1C[C@H](N)[C@H](O)[C@H](C)O1 [DOXORUBICIN]	0.094	0.094	0.0109	–
